Assay results: ChEMBL document CHEMBL1649231, “In vitro activities of panduratin A against clinical Staphylococcus strains” (2009)
Values after ≈ are worked out from the molar mass of the structure shown.

Legend:
Format in all cases: functional
Staphylococcus hominis [1] = test: Antimicrobial activity against methicillin-resistant coagulase-negative Staphylococcus hominis assessed as intermediate resistant isolates after 24 hrs by broth microdilution method
Staphylococcus simulans [2] = test: Bactericidal activity against methicillin-resistant coagulase-negative Staphylococcus simulans after 24 hrs by plate counting method
Procedure, shortened: (§1)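 Clinical staphylococcal isolates from patient body fluids, blood, genital secretions, pus or sputum; species by conventional methods or Vitek. Twofold dilutions in Mueller-Hinton broth, inoculum 5 × 10^5 CFU/ml, 37°C aerobic 24 h (CLSI M7-A6 microdilution). About 100 μl from each well without visible growth spread on MHA; 37°C 24 h. MBC = lowest concentration giving no growth on agar.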

[3] = tested on: Staphylococcus epidermidis; test: Bactericidal activity against methicillin-susceptible coagulase-negative Staphylococcus epidermidis after 24 hrs by plate counting method; procedure, shortened: as §1
Staphylococcus simulans [4] = test: Bactericidal activity against methicillin-susceptible coagulase-negative Staphylococcus simulans after 24 hrs by plate counting method; procedure, shortened: as §1
[5] = tested on: Staphylococcus haemolyticus; test: Bactericidal activity against methicillin-susceptible coagulase-negative Staphylococcus haemolyticus after 24 hrs by plate counting method; procedure, shortened: as §1
Staphylococcus simulans [6] = test: Antimicrobial activity against methicillin-resistant coagulase-negative Staphylococcus simulans after 24 hrs by broth microdilution method
Procedure, shortened: (§2)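 Clinical isolates came from blood, body fluids, genital secretions, pus or sputum, identified conventionally or by Vitek. MICs were run by CLSI M7-A6 broth microdilution in Mueller-Hinton broth with 5 × 10^5 CFU/ml inoculum. Agents were twofold serially diluted, starting from 10% DMSO. Drug-free and uninoculated controls were included. Plates were incubated aerobically at 37°C for 24 h; MIC is the lowest concentration giving no visible growth.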

Mammaliicoccus sciuri [7] = test: Antimicrobial activity against methicillin-susceptible coagulase-negative Staphylococcus sciuri assessed as resistant isolates after 24 hrs by broth microdilution method
Mammaliicoccus sciuri [8] = test: Bactericidal activity against methicillin-susceptible coagulase-negative Staphylococcus sciuri after 24 hrs by plate counting method; procedure, shortened: as §1
Mammaliicoccus sciuri [9] = test: Antimicrobial activity against methicillin-resistant coagulase-negative Staphylococcus sciuri assessed as intermediate resistant isolates after 24 hrs by broth microdilution method
Mammaliicoccus sciuri [10] = test: Antimicrobial activity against methicillin-susceptible coagulase-negative Staphylococcus sciuri after 24 hrs by broth microdilution method; procedure, shortened: as §2
Staphylococcus hominis [11] = test: Bactericidal activity against methicillin-susceptible coagulase-negative Staphylococcus hominis after 24 hrs by plate counting method; procedure, shortened: as §1
Mammaliicoccus sciuri [12] = test: Antimicrobial activity against methicillin-resistant coagulase-negative Staphylococcus sciuri after 24 hrs by broth microdilution method; procedure, shortened: as §2
Staphylococcus hominis [13] = test: Antimicrobial activity against methicillin-resistant coagulase-negative Staphylococcus hominis assessed as resistant isolates after 24 hrs by broth microdilution method
[14] = tested on: Staphylococcus haemolyticus; test: Antimicrobial activity against methicillin-resistant coagulase-negative Staphylococcus haemolyticus assessed as intermediate resistant isolates after 24 hrs by broth microdilution method
Staphylococcus aureus [15] = test: Antimicrobial activity against methicillin-resistant Staphylococcus aureus assessed as resistant isolates after 24 hrs by broth microdilution method
Staphylococcus hominis [16] = test: Antimicrobial activity against methicillin-susceptible coagulase-negative Staphylococcus hominis after 24 hrs by broth microdilution method; procedure, shortened: as §2
[17] = tested on: Staphylococcus epidermidis; test: Antimicrobial activity against methicillin-resistant coagulase-negative Staphylococcus epidermidis assessed as intermediate resistant isolates after 24 hrs by broth microdilution method
Staphylococcus aureus [18] = test: Antimicrobial activity against methicillin-susceptible Staphylococcus aureus assessed as intermediate resistant isolates after 24 hrs by broth microdilution method
Staphylococcus simulans [19] = test: Antimicrobial activity against methicillin-resistant coagulase-negative Staphylococcus simulans assessed as resistant isolates after 24 hrs by broth microdilution method
Staphylococcus hominis [20] = test: Antimicrobial activity against methicillin-resistant coagulase-negative Staphylococcus hominis assessed as susceptible isolates after 24 hrs by broth microdilution method
Mammaliicoccus sciuri [21] = test: Antimicrobial activity against methicillin-resistant coagulase-negative Staphylococcus sciuri assessed as susceptible isolates after 24 hrs by broth microdilution method
[22] = tested on: Staphylococcus haemolyticus; test: Antimicrobial activity against methicillin-susceptible coagulase-negative Staphylococcus haemolyticus assessed as susceptible isolates after 24 hrs by broth microdilution method
[23] = tested on: Staphylococcus epidermidis; test: Antimicrobial activity against methicillin-resistant coagulase-negative Staphylococcus epidermidis assessed as susceptible isolates after 24 hrs by broth microdilution method
Staphylococcus simulans [24] = test: Antimicrobial activity against methicillin-susceptible coagulase-negative Staphylococcus simulans assessed as resistant isolates after 24 hrs by broth microdilution method
Staphylococcus aureus [25] = test: Antimicrobial activity against methicillin-resistant Staphylococcus aureus assessed as intermediate resistant isolates after 24 hrs by broth microdilution method
Staphylococcus simulans [26] = test: Antimicrobial activity against methicillin-susceptible coagulase-negative Staphylococcus simulans after 24 hrs by broth microdilution method; procedure, shortened: as §2
Staphylococcus aureus [27] = test: Antimicrobial activity against methicillin-resistant Staphylococcus aureus assessed as susceptible isolates after 24 hrs by broth microdilution method
Staphylococcus aureus [28] = test: Bactericidal activity against methicillin-resistant Staphylococcus aureus after 24 hrs by plate counting method; settings: Staphylococcus aureus, 24 h
[29] = tested on: Staphylococcus haemolyticus; test: Antimicrobial activity against methicillin-resistant coagulase-negative Staphylococcus haemolyticus assessed as resistant isolates after 24 hrs by broth microdilution method
Staphylococcus aureus [30] = test: Antimicrobial activity against methicillin-susceptible Staphylococcus aureus after 24 hrs by broth microdilution method; procedure, shortened: as §2
Staphylococcus hominis [31] = test: Antimicrobial activity against methicillin-resistant coagulase-negative Staphylococcus hominis after 24 hrs by broth microdilution method; procedure, shortened: as §2
Staphylococcus hominis [32] = test: Bactericidal activity against methicillin-resistant coagulase-negative Staphylococcus hominis after 24 hrs by plate counting method
[33] = tested on: Staphylococcus haemolyticus; test: Antimicrobial activity against methicillin-susceptible coagulase-negative Staphylococcus haemolyticus assessed as resistant isolates after 24 hrs by broth microdilution method
Staphylococcus hominis [34] = test: Antimicrobial activity against methicillin-susceptible coagulase-negative Staphylococcus hominis assessed as susceptible isolates after 24 hrs by broth microdilution method
Staphylococcus aureus [35] = test: Bactericidal activity against methicillin-susceptible Staphylococcus aureus after 24 hrs by plate counting method; procedure, shortened: as §1
Staphylococcus aureus [36] = test: Antimicrobial activity against methicillin-susceptible Staphylococcus aureus assessed as susceptible isolates after 24 hrs by broth microdilution method
Staphylococcus hominis [37] = test: Antimicrobial activity against methicillin-susceptible coagulase-negative Staphylococcus hominis assessed as resistant isolates after 24 hrs by broth microdilution method
[38] = tested on: Staphylococcus haemolyticus; test: Antimicrobial activity against methicillin-resistant coagulase-negative Staphylococcus haemolyticus after 24 hrs by broth microdilution method; procedure, shortened: as §2
[39] = tested on: Staphylococcus haemolyticus; test: Antimicrobial activity against methicillin-susceptible coagulase-negative Staphylococcus haemolyticus after 24 hrs by broth microdilution method; procedure, shortened: as §2

Which Activity (Staphylococcus hominis [1]) does the source give for `CC[C@H]1OC(=O)[C@H](C)[C@@H](O[C@H]2C[C@@](C)(OC)[C@@H](O)[C@H](C)O2)[C@H](C)[C@@H](O[C@@H]2O[C@H](C)C[C@H](N(C)C)[C@H]2O)[C@](C)(O)C[C@@H](C)C(=O)[C@H](C)[C@@H](O)[C@]1(C)O` [ERYTHROMYCIN] here?
Its Activity is 15%.

What about the MBC50 (Staphylococcus simulans [2]) of the same compound?
Its MBC50 is 32 µg/mL (≈ 43.6 µM).

What about the MBC (Staphylococcus simulans [2]; Staphylococcus simulans, 24 h) of the same compound?
The MBC was 1 µg/mL (≈ 1.36 µM).

And the MBC50 [3]?
Its MBC50 is 2 µg/mL (≈ 2.73 µM).

What about the MBC ([3]; Staphylococcus epidermidis, 24 h) of the same compound?
The MBC was 1 µg/mL (≈ 1.36 µM).

What about the MBC50 (Staphylococcus simulans [4]) of the same compound?
Its MBC50 is 2 µg/mL (≈ 2.73 µM).

What about the MBC (Staphylococcus simulans [4]; Staphylococcus simulans, 24 h) of the same compound?
Its MBC is 1 µg/mL (≈ 1.36 µM).

What about the MBC50 [5] of the same compound?
Its MBC50 is 2 µg/mL (≈ 2.73 µM).

And the MBC ([5]; Staphylococcus haemolyticus, 24 h)?
The MBC was 1 µg/mL (≈ 1.36 µM).

And the MIC50 (Staphylococcus simulans [6])?
The MIC50 was 16 µg/mL (≈ 21.8 µM).

And the MIC90 (Staphylococcus simulans [6])?
Its MIC90 is 32 µg/mL (≈ 43.6 µM).

What about the Activity (Mammaliicoccus sciuri [7]) of the same compound?
Its Activity is 27%.

What about the MBC50 (Mammaliicoccus sciuri [8]) of the same compound?
Its MBC50 is 2 µg/mL (≈ 2.73 µM).

What about the MBC (Mammaliicoccus sciuri [8]; Mammaliicoccus sciuri, 24 h) of the same compound?
The MBC was 1 µg/mL (≈ 1.36 µM).

What about the Activity (Mammaliicoccus sciuri [9]) of the same compound?
Its Activity is 15%.

And the MIC (Mammaliicoccus sciuri [10])?
Its MIC is 0.5 µg/mL (≈ 0.681 µM).

What about the MIC50 (Mammaliicoccus sciuri [10]) of the same compound?
Its MIC50 is 0.5 µg/mL (≈ 0.681 µM).

What about the MIC90 (Mammaliicoccus sciuri [10]) of the same compound?
Its MIC90 is 16 µg/mL (≈ 21.8 µM).

What about the MBC50 (Staphylococcus hominis [11]) of the same compound?
The MBC50 was 2 µg/mL (≈ 2.73 µM).

And the MBC (Staphylococcus hominis [11]; Staphylococcus hominis, 24 h)?
Its MBC is 1 µg/mL (≈ 1.36 µM).

What about the MIC50 (Mammaliicoccus sciuri [12]) of the same compound?
The MIC50 was 16 µg/mL (≈ 21.8 µM).

What about the MIC90 (Mammaliicoccus sciuri [12]) of the same compound?
Its MIC90 is 32 µg/mL (≈ 43.6 µM).

What about the Activity (Staphylococcus hominis [13]) of the same compound?
Its Activity is 74%.

What about the Activity [14] of the same compound?
Its Activity is 15%.

And the Activity (Staphylococcus aureus [15])?
Its Activity is 100%.

And the MIC (Staphylococcus hominis [16])?
The MIC was 0.5 µg/mL (≈ 0.681 µM).

And the MIC50 (Staphylococcus hominis [16])?
Its MIC50 is 0.5 µg/mL (≈ 0.681 µM).

And the MIC90 (Staphylococcus hominis [16])?
Its MIC90 is 16 µg/mL (≈ 21.8 µM).

And the Activity [17]?
The Activity was 15%.

What about the Activity (Staphylococcus aureus [18]) of the same compound?
Its Activity is 4%.

What about the Activity (Staphylococcus simulans [19]) of the same compound?
The Activity was 74%.

And the Activity (Staphylococcus hominis [20])?
The Activity was 11%.

And the Activity (Mammaliicoccus sciuri [21])?
Its Activity is 15%.

What about the Activity [22] of the same compound?
Its Activity is 50%.

What about the Activity [23] of the same compound?
The Activity was 11%.

And the Activity (Staphylococcus simulans [24])?
The Activity was 27%.

What about the Activity (Staphylococcus aureus [25]) of the same compound?
Its Activity is 0%.

What about the MIC (Staphylococcus simulans [26]) of the same compound?
Its MIC is 0.5 µg/mL (≈ 0.681 µM).

And the MIC50 (Staphylococcus simulans [26])?
The MIC50 was 0.5 µg/mL (≈ 0.681 µM).

And the MIC90 (Staphylococcus simulans [26])?
Its MIC90 is 16 µg/mL (≈ 21.8 µM).

And the Activity (Staphylococcus aureus [27])?
Its Activity is 0%.

And the MBC (Staphylococcus aureus [28])?
The MBC was 32 µg/mL (≈ 43.6 µM).

What about the Activity [29] of the same compound?
Its Activity is 74%.

What about the MIC (Staphylococcus aureus [30]) of the same compound?
Its MIC is 0.5 µg/mL (≈ 0.681 µM).

And the MIC50 (Staphylococcus aureus [30])?
The MIC50 was 0.5 µg/mL (≈ 0.681 µM).

And the MIC90 (Staphylococcus aureus [30])?
Its MIC90 is 32 µg/mL (≈ 43.6 µM).

What about the MIC50 (Staphylococcus hominis [31]) of the same compound?
Its MIC50 is 16 µg/mL (≈ 21.8 µM).

And the MIC90 (Staphylococcus hominis [31])?
Its MIC90 is 32 µg/mL (≈ 43.6 µM).

And the MBC50 (Staphylococcus hominis [32])?
Its MBC50 is 32 µg/mL (≈ 43.6 µM).

What about the MBC (Staphylococcus hominis [32]; Staphylococcus hominis, 24 h) of the same compound?
The MBC was 1 µg/mL (≈ 1.36 µM).

What about the Activity [33] of the same compound?
Its Activity is 27%.

And the Activity (Staphylococcus hominis [34])?
Its Activity is 50%.

What about the MBC50 (Staphylococcus aureus [35]) of the same compound?
The MBC50 was 4 µg/mL (≈ 5.45 µM).

What about the MBC (Staphylococcus aureus [35]; Staphylococcus aureus, 24 h) of the same compound?
Its MBC is 1 µg/mL (≈ 1.36 µM).

And the Activity (Staphylococcus aureus [36])?
The Activity was 56%.

And the Activity (Staphylococcus hominis [37])?
The Activity was 27%.

What about the MIC50 [38] of the same compound?
The MIC50 was 16 µg/mL (≈ 21.8 µM).

What about the MIC90 [38] of the same compound?
Its MIC90 is 32 µg/mL (≈ 43.6 µM).

And the MIC [39]?
The MIC was 0.5 µg/mL (≈ 0.681 µM).

What about the MIC50 [39] of the same compound?
Its MIC50 is 0.5 µg/mL (≈ 0.681 µM).

What about the MIC90 [39] of the same compound?
Its MIC90 is 16 µg/mL (≈ 21.8 µM).
